# Compound activity deposited in PubChem by several laboratories.
# Calb FLC = affects C. albicans growth with fluconazole | C. albicans CaCi-2 (fluconazole-resistant clinical isolate) + fluconazole, Alamar Blue growth, 48 h | growth inhibition, % (test concentration not listed) | 0.57% of 300,000 active;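 active = growth inhibition above about 58% in most replicates, limit read from the data, passing the limit was not always enough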;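 note: all wells also contain fluconazole at 8 µg/ml as a sub-toxic cotreatment; 0% = median of DMSO wells and 100% = median of geldanamycin control wells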
# T cruzi repl = blocks replication of Trypanosoma cruzi | T. cruzi beta-gal in NIH3T3, luminescence, 90 h | inhibition, % (concentration not given with the values) | 1.4% of 300,000 active | AID 1885;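 active = mean inhibition across valid replicates above about 55%, limit read from the data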;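 note: signal also drops with host cell toxicity which is not excluded here; 0% = plate median of DMSO wells and 100% = zero luminescence signal; higher percent means less beta-gal luminescence so fewer parasites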
#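 Material: NIH/3T3 host cells with β-galactosidase reporter T. cruzi; Input: 5,000 host fibroblasts per well; Medium: DMEM, 2% fetal bovine serum; Compound: 50 nL DMSO compound solution per well; Schedule: 3 h host attachment, then at least 90 h co-culture; Detection: luminescent β-galactosidase signal after 60 min lysis.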
# CSC inhib = blocks cancer stem cells; 1.1% of 300,000 active; inhibition, % at 7.5 µM; cancer stem cell-like cells viability, luminescence; in the data active = inhibition above about 75%; tested in HMLE shEcad cells
# SKKanGAS inh = SKKanGAS growth inhibition | inhibition, % at 7.5 µM | 1.3% of 300,000 active | S. pyogenes SKKanGAS, kanamycin growth, BacTiter-Glo, 6 h;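 active = mean replicate score, as percent of positive control median, at least 50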;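 note: strain carries kanamycin resistance gene driven by streptokinase promoter and grows in 40 µg/ml kanamycin; loss of luminescence reflects streptokinase promoter inhibition or plain growth inhibition; 0% = median of DMSO wells and 100% = positive control at its reference dose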
# Beta apoptosis = beta cell apoptosis inhibition; INS-1E cytokine-induced death, ATP luminescence, 48 h; percent of positive-control rescue, neutral wells zero; protection from apoptosis, % (no concentration beside the values); 0.8% of 300,000 active;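 active = Every replicate reaches about 75%, or at least half do and their mean reaches it too, limit read from the data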;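 note: 0% = cytokine-treated negative control wells and 100% = positive control rescue; higher means more ATP so stronger rescue from cytokine killing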
# Mdm2 MdmX PPI = inhibitors of human Mdm2/MdmX interaction | SaOS-2 split-luciferase Mdm2/MdmX complementation, luminescence | AID 485346 | inhibition, % at 8 µM | O15151+Q00987 | 3% of 330,000 active;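 active = inhibition of at least 50% at 8 µM in the primary screen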
# Active calls of the source: *; u = inconclusive; x = not tested or not shown. A selection: hits, their analogues and other compounds. The true share with any hit is near 5.7%.
SMILES,Calb FLC,T cruzi repl,CSC inhib,SKKanGAS inh,Beta apoptosis,Mdm2 MdmX PPI
CCN(CC)c1ccc(NC(=O)COc2ccc(N(C)S(=O)(=O)c3cccs3)cc2)cc1,11,61*,19,2,0,37
Cc1cccc(OCC(=O)Nc2ccccc2N2CCCCC2)c1C,0,41,-7,70*,6,9
COCc1ccc(C(=O)N2CCCCC2C(=O)Nc2ccc(-n3nc(C)cc3C)cc2)o1 (stereo not given),-4,-7,-3,5,0,14
O=C(NC(=S)Nc1cc(Cl)ccc1O)c1cccc(Br)c1,-4,-21,27,108*,3,43
c1ccc(-c2ccc(-n3ccnc3)cc2)cc1,-30,56*,-8,0,-5,2
CNC(=O)/C(C#N)=C\c1cc(C)n(-c2ccc(N3CCOCC3)cc2)c1C,13,12,-9,62*,-3,19
CCOc1ccc(-c2c(C(=O)N/N=C/c3ccc(Cl)cc3)nnn2-c2nonc2N)cc1,25,-1,-7,13,-2,19
CN(Cc1ccc(C(C)(C)C)cc1)C(=O)Cc1ccc(S(=O)(=O)N2CCOCC2)s1,x,x,x,x,2,-19
COc1ccc(OC)c(Nc2nc(N(C)c3ccccc3)nc(N)c2[N+](=O)[O-])c1,8,69*,43,17,20,30
O=C(NCc1ccco1)C(c1ccc(F)cc1)N(Cc1cccnc1)C(=O)Cn1nnc2ccccc21 (stereo not given),-5,43,x,-3,-3,11
O=C1/C(=N\S(=O)(=O)c2cccs2)C([n+]2ccccc2)=C([O-])c2ccccc21,1,2,29,10,97*,26
O=C(COC(=O)c1ccc2[nH]c3c(c2c1)CCCC3)Nc1ccccc1Cl,2,8,11,0,-1,29
CC1(C)Cc2c(sc3ncnc(NN)c23)CO1,-5,-1,0,-4,-3,7
CC1Cc2ccccc2N1C(=O)CN1C(=O)NC2(CCCCC2)C1=O (stereo not given),x,x,4,x,2,-19
CCCCCCN1C(=O)CC(NC(=O)OCC2c3ccccc3-c3ccccc32)C/C=C\C1C(C)C (stereo not given),x,x,x,x,x,37
Cc1cc(Cl)c(S(=O)(=O)N2CCN(c3ccc(F)cc3)CC2)cc1OCC(=O)NC1CCCCC1,2,u,3,17,103*,18
Cc1ccc2c(c1)sc[n+]2Cc1ccccc1,4,55*,-3,-21,-6,-97
C#CCOCCOCCOCCNc1nc(N2CCN(C(=O)CCCCCCCCCCNC(=O)[C@H](CCCCN)n3cc(CCO)nn3)CC2)nc(N2CCN(C(=O)CCCCCCCCCCNC(=O)[C@H](CCCCN)n3cc(C[C@@H](C)CC)nn3)CC2)n1,x,x,95*,x,83*,26
CCOc1ccc(OCC)c(NC(=O)CN2CCN(c3cccc(C)c3)CC2)c1,-2,39,x,5,11,18
O=C(/C=C/c1cccs1)NNC(=O)c1ccccc1,x,x,x,x,-1,-1
Cc1ccc(C)c(C(=O)COC(=O)c2cc([N+](=O)[O-])ccc2N2CCOCC2)c1,-2,14,-2,1,x,3
CCOC(=O)c1sc2nc(CSc3ccccc3)nc(N3CCC(C(N)=O)CC3)c2c1C,13,59*,39,15,-4,30
Cc1nn(C(C)C(=O)N2CCCC2)c(=O)c2nn(-c3ccccc3)c(C)c12 (stereo not given),1,56*,-11,0,-2,7
COc1ccc2nc(NNC(=O)c3cc(=O)c4ccccc4o3)sc2c1,2,-5,9,50*,7,21
CC(C)CN(C(=O)c1ccc([N+](=O)[O-])s1)c1c(N)n(Cc2ccccc2)c(=O)[nH]c1=O,x,64*,-1,7,1,16
Cc1ccc(OCC(=O)Nc2cc(S(=O)(=O)N3CCCCC3)ccc2N2CCN(C)CC2)c(C)c1,-13,60*,14,-2,11,40
COc1ccnc(N2CCN(c3ccccc3)CC2)c1C#N,79*,2,x,-7,x,-19
CC(C)=C1C(=O)NN(c2ccc(F)c(Cl)c2)C1=O,101*,3,4,-1,-3,18
O=C(Nc1ccc2oc(-c3ccncc3)nc2c1)c1ccccc1,8,1,7,-4,0,-13
